These results are taken from ChEMBL document CHEMBL1208718, “Rational design of a novel peripherally-restricted, orally active CB(1) cannabinoid antagonist containing a 2,3-diarylpyrrole motif” (Bioorg Med Chem Lett, 2010).

Series [1] concerns the target T1, Cannabinoid receptor 2 (Rattus norvegicus) (UniProt Q9QZN9).
T1 sequence (whole entry): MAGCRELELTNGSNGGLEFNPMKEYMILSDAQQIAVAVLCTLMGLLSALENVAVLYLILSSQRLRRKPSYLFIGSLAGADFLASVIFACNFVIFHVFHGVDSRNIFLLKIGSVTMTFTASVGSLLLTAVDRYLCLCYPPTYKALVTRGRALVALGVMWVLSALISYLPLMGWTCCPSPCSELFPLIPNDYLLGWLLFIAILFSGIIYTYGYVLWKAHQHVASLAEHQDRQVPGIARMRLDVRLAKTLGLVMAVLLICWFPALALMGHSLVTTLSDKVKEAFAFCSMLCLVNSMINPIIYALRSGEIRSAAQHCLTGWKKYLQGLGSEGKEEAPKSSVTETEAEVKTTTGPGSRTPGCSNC
Briefly: Binding affinity to CB2 receptor in rat spleen homogenates at 1 uM. It counts as tissue-based.

Series [2] deals with Mus musculus. Briefly: Ex vivo displacement of [3H]CP-55940 from mouse brain homogenates without cerebellum at 10 mg/kg, iv after 30 mins. It counts as functional. The procedure, abridged:
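Mice dosed iv at 10 mg/kg and killed by decapitation 30 min later. Brain homogenized without cerebellum, and inhibition of [3H]-CP55940 binding measured in the homogenate.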

The subject of series [3] is Mus musculus. In words: Reversal of CP-55940-induced inhibition of intestinal transit in po dosed mouse. It counts as functional. Put shortly:
(§1)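 Mice dosed orally with antagonist, then given CP55940 0.15 mg/kg ip to inhibit intestinal transit. Reversal scored as DE50 (mg/kg po) or as % reversal at a single oral dose.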

For series [4], the system named is Mus musculus. In words: Reversal of CP-55940-induced hypothermia in po dosed mouse. It counts as functional. Put shortly:
(§2)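 Mice dosed orally with antagonist, then challenged with CP55940 0.3 mg/kg ip to induce hypothermia. Reversal scored as DE50 (mg/kg po) or as % reversal at a single oral dose.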

Series [5] deals with Cannabinoid receptor 1 (Rattus norvegicus, UniProt P20272). Briefly: Binding affinity to CB1 receptor in rat brain synaptosomal membranes. It counts as cell membranes.
The subject of series [6] is Mus musculus. Briefly: Reversal of CP-55940-induced inhibition of intestinal transit in mouse at 10 mg/kg, po. It counts as functional. Further details: scale not given: the % may be the effect or the level left. The procedure, abridged:
as §1

Series [7] deals with Mus musculus. In words: Reversal of CP-55940-induced hypothermia in po dosed mouse at 30 mg/kg, po. It counts as functional. The procedure, abridged:
as §2

The nature of series [8]: Metabolic stability in mouse liver microsomes at 5 uM after 10 mins by HPLC analysis in presence of NADPH. It counts as ADME, Microsome. Put shortly:
(§3)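 Hepatic microsomal fractions from mouse, rat and human were used at 1 mg/mL microsomal protein, with 10 min incubation of substrate.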

Series [9] concerns Liver microsomes. Briefly: Metabolic stability in rat liver microsomes at 5 uM after 10 mins by HPLC analysis in presence of NADPH. It counts as ADME, Microsome. The procedure, abridged:
as §3

Series [10] deals with Liver microsomes. Briefly: Metabolic stability in human liver microsomes at 5 uM after 10 mins by HPLC analysis in presence of NADPH. It counts as ADME, Microsome. Put shortly: as §3
In general terms: Liver microsomes are a subcellular fraction often used to study metabolism.

Series [11] is described as follows: Cmax in Swiss CD1 mouse at 10 mg/kg, po after 2 hrs. The following applies: in vivo. It counts as ADME, organism-based. The arrangement: dose 10 mg/kg, route oral. Put shortly:
(§4)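 Male Swiss CD1 mice received a single oral 10 mg/kg dose. Drug levels were measured in plasma (ng/mL) and brain (ng/g tissue) over 24 h.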

Series [12] in a line: Drug level in Swiss CD1 mouse brain assessed per gram of tissue at 10 mg/kg, po after 6 hrs. It counts as ADME, organism-based. The arrangement: dose 10 mg/kg, route oral. The following applies: read-out: Drug uptake. Put shortly: as §4
The nature of series [13]: AUC (0 to 24 hrs) ratio in brain to plasma of Swiss CD1 mouse at 10 mg/kg, po. It counts as ADME, organism-based. The arrangement: dose 10 mg/kg, route oral.
In series [14] the target is T2, Cannabinoid receptor 1 (Homo sapiens, UniProt P21554). Briefly: Inhibition of human recombinant CB1 receptor expressed in CHO cells. It counts as cell-based.
In series [15] the target is T2, Cannabinoid receptor 1. Briefly: Antagonist activity at CB1 receptor in forskolin-stimulated human U373-MG cells assessed as inhibition of CP-55940-induced cAMP accumulation. It counts as functional, cell-based, U-373MG ATCC. Put shortly: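 Human U373-MG cells; forskolin-stimulated cAMP accumulation was inhibited with CP55940, and the antagonist was tested over a range of concentrations for reversal of that inhibition. The EC50 was derived from the concentration–response.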
On the technique in general: cAMP levels reflect the balance of adenylyl cyclase and phosphodiesterase activity.

A short description of series [16]: Oral bioavailability in Swiss CD1 mouse at 10 mg/kg. The following applies: in vivo.

For orientation: inhibition means the drop in the measured response relative to a control, in per cent. What is called inhibition in vivo is the relative decrease from the control value, in per cent. The ED50 is the dose that gives a 50% effect, or the effect in half of the subjects. A word on the IC50: it is the midpoint of a concentration-inhibition curve. The term Cmax denotes the maximum level reached in the sampled fluid or tissue. In general, Kp refers to tissue or fluid exposure divided by exposure in the circulation. What is called EC50 is the concentration giving half of the maximal effect. Broadly, the bioavailability is the share of a dose that reaches the circulation, judged against a reference dose that is usually intravenous.

Sequence of Cannabinoid receptor 1 (Rattus norvegicus, UniProt P20272) (P20272 whole entry): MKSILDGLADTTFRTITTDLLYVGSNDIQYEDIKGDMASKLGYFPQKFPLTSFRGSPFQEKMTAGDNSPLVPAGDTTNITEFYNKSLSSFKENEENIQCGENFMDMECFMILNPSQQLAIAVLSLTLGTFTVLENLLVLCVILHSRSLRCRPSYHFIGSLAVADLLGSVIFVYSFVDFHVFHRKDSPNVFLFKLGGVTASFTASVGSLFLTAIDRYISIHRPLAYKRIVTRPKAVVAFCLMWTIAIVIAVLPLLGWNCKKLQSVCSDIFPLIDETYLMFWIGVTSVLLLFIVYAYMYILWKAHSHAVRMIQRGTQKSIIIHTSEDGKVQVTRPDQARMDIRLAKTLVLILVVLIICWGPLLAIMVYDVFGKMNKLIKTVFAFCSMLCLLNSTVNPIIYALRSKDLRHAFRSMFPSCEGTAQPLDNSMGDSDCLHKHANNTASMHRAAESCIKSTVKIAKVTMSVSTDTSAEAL
T2 sequence (P21554 whole entry): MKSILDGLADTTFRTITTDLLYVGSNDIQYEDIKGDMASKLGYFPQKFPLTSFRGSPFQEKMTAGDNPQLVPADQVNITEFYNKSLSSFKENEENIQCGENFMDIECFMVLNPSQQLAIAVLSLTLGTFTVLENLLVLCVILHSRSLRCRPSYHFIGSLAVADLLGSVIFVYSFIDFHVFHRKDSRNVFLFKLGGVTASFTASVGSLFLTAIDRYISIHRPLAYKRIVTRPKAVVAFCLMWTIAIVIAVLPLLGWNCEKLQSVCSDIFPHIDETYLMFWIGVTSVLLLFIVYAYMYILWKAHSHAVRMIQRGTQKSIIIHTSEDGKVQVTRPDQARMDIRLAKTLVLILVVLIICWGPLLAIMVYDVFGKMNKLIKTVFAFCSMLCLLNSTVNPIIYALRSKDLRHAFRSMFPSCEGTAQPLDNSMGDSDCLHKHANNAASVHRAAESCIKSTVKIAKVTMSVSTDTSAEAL

For `Cc1c(C(=O)NN2CCCCC2)nn(-c2ccc(Cl)cc2Cl)c1-c1ccc(Cl)cc1` [RIMONABANT], the inhibition in series [1] amounted to 66%. Further, in the series with Mus musculus [2], 10 mg/kg produced 100% inhibition in vivo. Moreover, the 50% effective dose (ED50) in the series with Mus musculus [3] was found to be 1 mg/kg; in the series with Mus musculus [4], 0.6 mg/kg.
As for `CS(=O)(=O)CCn1c(C(=O)N2CCC(C(N)=O)(N3CCCCC3)CC2)cc(-c2ccc(Cl)cc2Cl)c1-c1ccc(Cl)cc1`, the concentration for half-maximal inhibition (IC50) at Cannabinoid receptor 1 [5] is 0.4 nM. Moreover, the inhibition in [1] worked out at 26%. In addition, 10 mg/kg produced 19% inhibition in vivo in the series on Mus musculus [2].
In the same order, the values of `Cn1c(C(=O)N2CCC(C(N)=O)(N3CCOCC3)CC2)cc(-c2ccc(Cl)cc2Cl)c1-c1ccc(Cl)cc1` are 34 nM, 42% and 32%.
In turn, `CS(=O)(=O)NCCCn1c(C(=O)N2CCC(C(N)=O)(N3CCCCC3)CC2)cc(-c2ccc(Cl)cc2Cl)c1-c1ccc(Cl)cc1` displayed a 50% inhibitory concentration (IC50) on Cannabinoid receptor 1 [5] of 1.4 nM. In [1], this molecule registered an inhibition of 16%. For the same molecule, testing at 10 mg/kg in the series on Mus musculus [2] gave an inhibition in vivo of 18%. Also, the Activity in the series with Mus musculus [6] stood at 51%; in the series on Mus musculus [7] it was 1%.
On Cannabinoid receptor 1 [5], `CC(C)(CCCn1c(C(=O)N2CCC(C(N)=O)(N3CCCCC3)CC2)cc(-c2ccc(Cl)cc2Cl)c1-c1ccc(Cl)cc1)C(=O)O` registered a 50% inhibitory concentration (IC50) of 160 nM. In series [1], the inhibition came to 52%.
With `N#CCCn1c(C(=O)N2CCC(C(N)=O)(N3CCCCC3)CC2)cc(-c2ccc(Cl)cc2Cl)c1-c1ccc(Cl)cc1`, the IC50 at Cannabinoid receptor 1 [5] came to 8 nM. The inhibition in [1] stood at 18%. Further, the inhibition in vivo at 10 mg/kg in the series on Mus musculus [2] was 39%.
In the same order, the values of `Cn1c(C(=O)N2CCC(C(N)=O)(c3ccccc3)CC2)cc(-c2ccc(Cl)cc2Cl)c1-c1ccc(Cl)cc1` are 0.7 nM, 17% and 86%.
`CC1(C)CCN(C2(C(N)=O)CCN(C(=O)c3cc(-c4ccc(Cl)cc4Cl)c(-c4ccc(Cl)cc4)n3CCCNS(C)(=O)=O)CC2)CC1` yielded an IC50 on Cannabinoid receptor 1 [5] of 4.3 nM. In [1], the inhibition turned out to be 27%. The molecule also had an inhibition in vivo at 10 mg/kg in the series on Mus musculus [2] of 33%. Besides, in the series with Mus musculus [3], the median effective dose (ED50) turned out to be 4.1 mg/kg. Also, the Activity in the series on Mus musculus [7] worked out at 0%.
Take `CS(=O)(=O)NCCCn1c(C(=O)N2CCC(C(N)=O)(N3CCC(F)(F)CC3)CC2)cc(-c2ccc(Cl)cc2Cl)c1-c1ccc(Cl)cc1`: the concentration for half-maximal inhibition (IC50) amounted to 1 nM at Cannabinoid receptor 1 [5] and 1.4 nM on Cannabinoid receptor 1 [14]. Further, the inhibition in series [1] amounted to 39%. Moreover, the inhibition in vivo at 10 mg/kg with Mus musculus [2] worked out at 28%. In the series on Mus musculus [3], the 50% effective dose (ED50) was 2.4 mg/kg. Further, in the series on Mus musculus [7], the Activity amounted to 0%. Further, the Stability entry (in series [8]; in the series with Liver microsomes [9]; with Liver microsomes [10]) was “Stable” each time. The molecule further showed a maximum concentration (Cmax) in series [11] of 570 ng/mL. In addition, the concentration at 6 h in [12] amounted to 6.4 ng/g. Moreover, the Kp in [13] was found to be 0.01. In addition, the EC50 at Cannabinoid receptor 1 [15] is 15 nM. The molecule also came in with a bioavailability in series [16] of 37%.
Regarding `Cn1c(C(=O)N2CCC(C(N)=O)(N3CCCCC3)CC2)cc(-c2ccc(Cl)cc2Cl)c1-c1ccc(Cl)cc1`, at Cannabinoid receptor 1 [5], the concentration for half-maximal inhibition (IC50) was 0.2 nM. For the same molecule, the inhibition in [1] was found to be 48%. In the series with Mus musculus [2], the inhibition in vivo at 10 mg/kg was 96%.
As for `NC(=O)C1(N2CCCCC2)CCN(C(=O)c2cc(-c3ccc(Cl)cc3Cl)c(-c3ccc(Cl)cc3)n2CCC(=O)O)CC1`, the IC50 on Cannabinoid receptor 1 [5] worked out at 180 nM. Besides, the inhibition in series [1] is 14%.
